Measurements: ChEMBL document CHEMBL1134405 (J Med Chem, 2001)
Calls of active or inactive are those of the source. No cut-off for these calls is given here. Peptide text beside a SMILES is read from it.

Key:
[1] = biological target: T1, Adenylate cyclase (Rattus norvegicus) (UniProt D4A3N4+P26770+Q04400+P26769+Q03343+P40146+Q8CFM9+P21932); experiment: Adenylate cyclase stimulation; Inactive up to 100 uM.; format: protein assay
[2] = biological target: T1, Adenylate cyclase (Rattus norvegicus); experiment: Maximum stimulation of adenylate cyclase.; format: protein assay
[3] = biological target: Glucagon receptor (Rattus norvegicus) (UniProt P30082); experiment: Relative binding by measuring competition for glucagon receptor between [125]glucagon and the compound.
Chain of Glucagon receptor (Rattus norvegicus) (P30082 whole entry): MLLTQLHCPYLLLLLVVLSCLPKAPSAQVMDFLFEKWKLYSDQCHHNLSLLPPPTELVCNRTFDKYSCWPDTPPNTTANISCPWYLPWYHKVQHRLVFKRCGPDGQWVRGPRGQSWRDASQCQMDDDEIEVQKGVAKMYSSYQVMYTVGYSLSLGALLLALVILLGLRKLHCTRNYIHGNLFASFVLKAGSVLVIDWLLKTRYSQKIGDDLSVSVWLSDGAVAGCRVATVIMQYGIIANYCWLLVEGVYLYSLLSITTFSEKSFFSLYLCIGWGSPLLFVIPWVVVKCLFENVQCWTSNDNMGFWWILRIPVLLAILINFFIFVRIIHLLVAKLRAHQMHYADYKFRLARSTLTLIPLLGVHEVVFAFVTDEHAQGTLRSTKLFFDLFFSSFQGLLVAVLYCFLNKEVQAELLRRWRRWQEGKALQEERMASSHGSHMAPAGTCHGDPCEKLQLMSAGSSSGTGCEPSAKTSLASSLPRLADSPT
Procedure, shortened: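 Incubation 10 min at 30 °C, then ice cooling and filtration on 0.45 μm cellulose acetate, gamma counting. Nonspecific binding taken with 1024 nM unlabeled peptide and subtracted. Read as % inhibition of specific binding. Triplicates, repeated twice.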

Row | Compound | IA [1] | Max stimulation [2] [%] | Relative binding [3] [%]
1 | CSCC[C@H](NC(=O)[C@H](CC(C)C)NC(=O)[C@H](Cc1c[nH]c2ccccc12)NC(=O)[C@H](CCC(N)=O)NC(=O)[C@@H](NC(=O)[C@H](Cc1ccccc1)NC(=O)[C@H](CC(=O)O)NC(=O)[C@H](CCC(N)=O)NC(=O)[C@H](C)NC(=O)[C@H](CCCN=C(N)N)NC(=O)[C@H](CCCN=C(N)N)NC(C)=O)C(C)C)C(=O)N[C@@H](CC(N)=O)C(=O)N[C@H](C(N)=O)[C@@H](C)O | Inactive up to 100 uM | 0 | 0.065
2 | CC(=O)N[C@@H](Cc1ccccc1)C(=O)N[C@@H](CS)C(=O)N[C@@H](CO)C(=O)N[C@@H](CC(=O)O)C(=O)N[C@@H](Cc1ccc(O)cc1)C(=O)N[C@@H](CO)C(=O)N[C@@H](CS)C(=O)N[C@@H](Cc1ccc(O)cc1)C(=O)N[C@@H](CC(C)C)C(N)=O (Ac-FCSDYSCYL-NH2) | Inactive up to 100 uM | 0 | 24
3 | CC(=O)N[C@@H]1CSSC[C@H](C(N)=O)NC(=O)[C@@H](Cc2ccc(O)cc2)NC(=O)[C@H](CCCCN)NC(=O)[C@@H](CO)NC(=O)[C@H](Cc2ccc(O)cc2)NC1=O | Inactive up to 100 uM | 0 | 0
4 | CC(=O)N[C@@H](CS)C(=O)N[C@@H](Cc1ccc(O)cc1)C(=O)N[C@@H](CO)C(=O)N[C@@H](CCCCN)C(=O)N[C@@H](Cc1ccc(O)cc1)C(=O)N[C@@H](CS)C(N)=O (Ac-CYSKYC-NH2) | Inactive up to 100 uM | 0 | 0
5 | CC(=O)N[C@@H](Cc1ccccc1)C(=O)N[C@@H](CS)C(=O)N[C@@H](CO)C(=O)N[C@@H](CC(=O)O)C(=O)N[C@@H](Cc1ccc(O)cc1)C(=O)N[C@@H](CO)C(=O)N[C@@H](CS)C(=O)N[C@@H](Cc1ccc(O)cc1)C(=O)N[C@@H](CC(C)C)C(=O)N[C@@H](CC(=O)O)C(N)=O (Ac-FCSDYSCYLD-NH2) | Inactive up to 100 uM | 0 | 56

The remaining lines, values ahead:

Row | IA [1] | Max stimulation [2] [%] | Relative binding [3] [%] | Compound
6 | Inactive up to 100 uM | 0 | 30 | CC(=O)N[C@@H](Cc1ccccc1)C(=O)N[C@H]1CSSC[C@@H](C(=O)N[C@@H](Cc2ccc(O)cc2)C(=O)N[C@@H](CC(C)C)C(=O)N[C@@H](CC(=O)O)C(N)=O)NC(=O)[C@H](CO)NC(=O)[C@H](Cc2ccc(O)cc2)NC(=O)[C@H](CC(=O)O)NC(=O)[C@H](CO)NC1=O (HELM PEPTIDE1{[ac].F.C.S.D.Y.S.C.Y.L.D.[am]}$PEPTIDE1,PEPTIDE1,3:R3-8:R3$$$V2.0)
7 | Inactive up to 100 uM | 0 | 24 | CC(=O)N[C@@H](Cc1ccccc1)C(=O)N[C@H]1CSSC[C@@H](C(=O)N[C@@H](Cc2ccc(O)cc2)C(=O)N[C@@H](CC(C)C)C(N)=O)NC(=O)[C@H](CO)NC(=O)[C@H](Cc2ccc(O)cc2)NC(=O)[C@H](CC(=O)O)NC(=O)[C@H](CO)NC1=O (HELM PEPTIDE1{[ac].F.C.S.D.Y.S.C.Y.L.[am]}$PEPTIDE1,PEPTIDE1,3:R3-8:R3$$$V2.0)
8 | Inactive up to 100 uM | 0 | 62 | CC(=O)N[C@@H](Cc1ccccc1)C(=O)N[C@H]1CSSC[C@@H](C(=O)N[C@@H](CCCCN)C(=O)N[C@@H](Cc2ccc(O)cc2)C(=O)N[C@@H](CC(C)C)C(N)=O)NC(=O)[C@H](Cc2ccc(O)cc2)NC(=O)[C@H](CC(=O)O)NC(=O)[C@H](CO)NC1=O (HELM PEPTIDE1{[ac].F.C.S.D.Y.C.K.Y.L.[am]}$PEPTIDE1,PEPTIDE1,3:R3-7:R3$$$V2.0)
9 | Inactive up to 100 uM | 0 | 30 | CC(=O)N[C@@H](Cc1ccccc1)C(=O)N[C@@H](CS)C(=O)N[C@@H](CO)C(=O)N[C@@H](CC(=O)O)C(=O)N[C@@H](Cc1ccc(O)cc1)C(=O)N[C@@H](CS)C(=O)N[C@@H](CCCCN)C(=O)N[C@@H](Cc1ccc(O)cc1)C(=O)N[C@@H](CC(C)C)C(N)=O (Ac-FCSDYCKYL-NH2)
